Compound activity as filed in PubChem.
HIV Env fusion = HIV envelope-mediated fusion inhibition; HeLa-JRFL Env/CEM21 cell fusion, luciferase; inhibition, % at 12.3 µM; 1.1% of 360,000 active; AID 651610;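 active means mean replicate inhibition score of at least 50 and every replicate individually at or above 50; inconclusive means only one of the two criteria met; inactive means mean below 50 and not all replicates reaching 50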;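 further: 0% = plate neutral controls and 100% = maraviroc near 300 nM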
SR-BI HDL uptake = mouse SR-BI HDL lipid transfer inhibition | ldlA[mSR-BI] CHO cells, DiI-HDL uptake fluorescence, 3 h | inhibition, % at 12.5 µM | 0.96% of 320,000 active;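 active means mean replicate inhibition of at least 70% and a set share of replicates each scoring 70 or more; inconclusive means meets just one of the two criteria; inactive means fails both criteria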;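 further: 0% = median of neutral control wells and 100% = median of positive control wells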
Target sequence (Q61009 whole entry, looked up): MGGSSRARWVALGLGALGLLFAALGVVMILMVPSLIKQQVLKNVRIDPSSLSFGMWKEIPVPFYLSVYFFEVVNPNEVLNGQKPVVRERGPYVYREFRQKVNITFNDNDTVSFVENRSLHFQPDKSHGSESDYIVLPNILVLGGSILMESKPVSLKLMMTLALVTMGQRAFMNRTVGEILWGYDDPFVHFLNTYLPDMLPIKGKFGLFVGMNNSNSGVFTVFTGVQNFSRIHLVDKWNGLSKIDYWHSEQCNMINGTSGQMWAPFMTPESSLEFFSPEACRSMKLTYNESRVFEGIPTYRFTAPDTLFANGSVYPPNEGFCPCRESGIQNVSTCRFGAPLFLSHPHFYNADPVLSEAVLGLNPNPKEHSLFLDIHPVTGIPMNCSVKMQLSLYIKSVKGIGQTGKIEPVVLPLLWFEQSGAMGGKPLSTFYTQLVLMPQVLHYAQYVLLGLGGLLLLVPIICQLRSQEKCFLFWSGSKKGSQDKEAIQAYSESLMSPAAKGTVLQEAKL
PglD inh = inhibitors of Campylobacter jejuni PglD acetyltransferase; purified PglD enzyme, DTNB colorimetric CoA detection; inhibition, % at 12.5 µM; 0.098% of 360,000 active; AID 602405; in the data active means inhibition above about 16%, passing the limit was not always enough; inconclusive means no clear call, values can overlap the other calls
N-glyco inh = blocks N-linked glycosylation in D54 reporter cells; AID 588692; 0.23% of 360,000 active; reporter increase, % at 12.5 µM; D54 ERlucT glycosylation luciferase reporter, 24 h; percent of 100 nM tunicamycin response;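 active means mean luciferase reporter signal, scaled so untreated is 0 and the glycosylation-blocking control 100, at or above a set limit in every replicate; inconclusive means mean reaches the limit but not every replicate does; inactive means mean below the limit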;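 further: luciferase carries N-glycosylation sites so blocking glycosylation raises the light; 0% = median of neutral control wells and 100% = median of 100 nM tunicamycin wells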
SR-BI DiI-HDL act = enhances SR-BI lipid uptake from DiI-HDL. 0.096% of 320,000 active. CHO ldlA[mSR-BI] cells, DiI-HDL uptake fluorescence, 3 h; 100 = double the neutral-control signal. activation, % at 12.5 µM;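 active means mean replicate activation of at least 60% and every replicate at or above 60%; inconclusive means mean or all-replicate condition met, but not both; inactive means mean below 60% and not all replicates reaching 60%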;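 further: 0% = median plate neutral-control signal and 100% = twice that signal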
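System: CHO ldlA[mSR-BI] cells / Medium: HEPES-buffered (25 mM, pH 7.4) F12 plus 0.5% BSA / Probe or stimulus: labelled HDL, 10 µg/mL / Doses: single compound concentration, delivered by pin transfer / Schedule: 3 h, 37 °C / Measured by: DiI fluorescence, bottom read / Measure: cell-associated DiI fluorescence as measure of HDL uptake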
Rtt109 HAT inh = C. albicans Rtt109 histone acetyltransferase inhibition. inhibition, % at 34.9 µM. AID 540336. 0.16% of 330,000 active. Q5AAJ8. purified Rtt109/Vps75, ThioGlo CoA-SH fluorescence, 4 h;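 active means inhibition of at least 50% in every replicate; inconclusive means best replicate reaches 50% inhibition but some replicates fall short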
An asterisk follows results filed as active; u = inconclusive; x = no result given; [ ] = remark or other dose. A selection: hits, their analogues and other compounds. The true share with any hit is near 1.9%.

SMILES | HIV Env fusion | SR-BI HDL uptake | PglD inh | N-glyco inh | SR-BI DiI-HDL act | Rtt109 HAT inh
CCC(CC)Nc1ccc(C(CC(N)=O)NC(=O)Cc2ccc(Br)cc2)cc1[N+](=O)[O-] (stereo not given) | 20 | 9 | -5 | 50* | -9 | 5
CCOc1ccc(CCNC(=O)CCC(=O)c2cccs2)cc1OCC | -25 | 26 | 1 | 1 | -26 | -5
C[C@H]1CN([C@@H](C)CO)C(=O)Cc2cc(NC(=O)Cc3cn(C)c4ccccc34)ccc2O[C@H]1CN(C)S(=O)(=O)c1ccccc1 | 67*[16.7 µM] | x | 3 | x | x | x
N#C/C(=C/c1ccc(N2CCOCC2)o1)c1ccc(Cl)cc1 | -259 | 85* | x | 10 | -85 | 6
CN(C)CC(=O)Nc1ccc2c(c1)[C@H]1C[C@@H](CC(=O)NCCc3ccccc3)O[C@H](CO)[C@H]1O2 | 60*[16.7 µM] | x | 1 | x | x | x
COc1ccc(NC(=O)N(C)C[C@@H]2Oc3c(NC(=O)Nc4ccc(C(F)(F)F)cc4)cccc3C(=O)N([C@H](C)CO)C[C@@H]2C)cc1 | 13[16.7 µM] | x | x | x | x | x
COCC(=O)Nc1ccc2c(c1)[C@H]1C[C@H](CC(=O)NCc3cccc(F)c3)O[C@@H](CO)[C@H]1O2 | -3[16.7 µM] | x | -4 | x | x | x
C[C@@H]1CCCCO[C@@H](CN(C)C(=O)NC2CCCCC2)[C@@H](C)CN([C@H](C)CO)C(=O)c2cc(NC(=O)Nc3ccc4c(c3)OCO4)ccc2O1 | -20[16.7 µM] | x | 1 | x | x | x
CSc1sc(C(=O)NNC(C)=O)c2c1C1(CCC2)SCCS1 | -16 | 7 | x | 1 | -7 | -3
COc1ccc([C@H]2CC(=O)C=C(c3c(OC)cccc3OC)C2)cc1 | 34 | -1 | 0 | 29* | 1 | 0
CCOC(=O)c1cc2nc(Nc3ccc(OC)cc3)sc2s1 | x | 72* | 4 | -3 | -72 | -13
O=C(C[C@@H]1C[C@@H]2c3cc(NC(=O)C4CCC4)ccc3O[C@@H]2[C@H](CO)O1)NCc1cccnc1 | 16[16.7 µM] | x | 2 | x | x | x
O=S(=O)(c1ccc(NC(=S)NN=Cc2ccccc2O)cc1)N1CCCCC1 | -13 | 92* | x | -4 | -92 | 13
CC(C)(C)n1nnnc1C(c1cccc(C#N)c1)N1CCN2CCCC2C1 (stereo not given) | -74 | -22 | 0 | 2 | 22 | 23
CCOc1ccccc1NS(=O)(=O)c1cccc2nsnc12 | x | -17 | 3 | 2 | 17 | -1
Cc1cc(C)c(C)c(C(=O)CSc2nnc(-c3ccc4[nH]c(C)c(C)c4c3)o2)c1C | x | 84* | x | -1 | -84 | 1
Cc1noc(C)c1NC(=O)N(C)C[C@H]1Oc2c(NS(=O)(=O)c3ccc(Cl)cc3)cccc2C(=O)N([C@@H](C)CO)C[C@H]1C | 21[16.7 µM] | x | 1 | x | x | x
CCc1nc2c(OCc3ccc(C(F)(F)F)cc3)cccn2c1N(C=O)Cc1ccc(OC)cc1 | 56* | x | -3 | 1 | x | x
Cc1nn(-c2ccccc2)c(N2CCCC2)c1/C=N/NC(=O)c1cccc(S(=O)(=O)Nc2ccc(Cl)cc2)c1 | x | 77* | -5 | -7 | -77 | 4
O=C(/C=C/c1cn(CC(O)CN2CCCCC2)c2ccccc12)c1cccs1 (stereo not given) | x | -1 | x | 4 | 1 | 4
CC(C)NC(=O)Nc1ccc2c(c1)C(=O)N([C@@H](C)CO)C[C@H](C)[C@H](CN(C)C(=O)CCC(F)(F)F)OCCCC[C@@H](C)O2 | -11[16.7 µM] | x | 0 | x | x | x
Cc1nc2ncnn2c(N2CCCC(C(=O)Nc3ccc4c(c3)CCC4)C2)c1C (stereo not given) | 78* | 11 | 0 | 1 | -11 | 5
O=C(N[C@@H]1CC[C@H](CCNS(=O)(=O)c2ccc(Cl)cc2)O[C@@H]1CO)c1cccnc1 | -1[16.7 µM] | x | 1 | x | x | x
COc1ccc(-c2cnc3c(c2)C(=O)N([C@H](C)CO)C[C@@H](C)[C@@H](CN(C)C(=O)C2CCC2)O3)cc1 | -12[16.7 µM] | x | 2 | x | x | x
COc1ccc(C2OCC(C)(C)CO2)cc1OC | 8 | -77 | 4 | 2 | 77* | 5
SMILES | HIV Env fusion | SR-BI HDL uptake | PglD inh | N-glyco inh | SR-BI DiI-HDL act | Rtt109 HAT inh
CCS(=O)(=O)N[C@@H]1CC[C@H](CC(=O)NCc2ccc(Cl)cc2)O[C@@H]1CO | 4[16.7 µM] | x | 0 | x | x | x
CCN1[C@H](C(=O)OC)[C@@H](CO)[C@@H]2Cn3c(ccc(-c4cccc(OC)c4)c3=O)[C@@H]21 | x | x | 0 | x | x | x
CN(c1ccc(C(=O)N2CCCCCC2)cc1)S(=O)(=O)c1ccc(Cl)cc1 | 5 | 71* | -7 | -2 | -71 | -3
C[C@H](CO)N1C[C@H](C)[C@@H](CN(C)Cc2ccc3c(c2)OCO3)Oc2ccc(NC(=O)CCN3CCOCC3)cc2C1=O | -17[16.7 µM] | x | 3 | x | x | x
Cc1ccccc1S(=O)(=O)NC(=O)C1(C)CCN1C(=O)CCc1cccs1 (stereo not given) | 12 | x | 3 | -1 | x | x
C[C@@H]1CCCCO[C@@H](CN(C)CC2CC2)[C@@H](C)CN([C@H](C)CO)C(=O)c2cc(NC(=O)Cc3ccccc3)ccc2O1 | -17[16.7 µM] | x | 5 | x | x | x
COCC(=O)Nc1ccc2c(c1)OC[C@@H](C)N(CC1CC1)C[C@H](C)[C@H](OC)CN(C)C2=O | -47[16.7 µM] | x | -1 | x | x | x
CCOc1ccc(NS(=O)(=O)c2ccc(C(=O)N(C)CCc3ccc(OC)c(OC)c3)cc2)cc1 | 89* | -10 | 8 | -1 | 10 | 1
Cc1noc(C)c1NC(=O)Nc1ccc2c(c1)C(=O)N([C@@H](C)CO)C[C@H](C)[C@H](CN(C)Cc1ccc(C(F)(F)F)cc1)O2 | -24[16.7 µM] | x | -12 | x | x | x
CCOC(=O)c1c(NC(=O)CSc2nnc(CNc3ccc(OC)cc3)n2C)sc(C)c1C | 27* | 44 | x | 0 | -44 | -4
O=C1C(Nc2ccccc2)=C2CCCC=C2N1c1ccccc1 | 6 | 79* | x | -1 | -79 | 1
CCCCCCC(=O)N(O)C1CC(=O)N(c2ccc(Cl)cc2)C1=O (stereo not given) | 7 | 8 | 0 | 61* | -8 | -4
COc1ccc(NC(=O)Nc2ccc3c(c2)C(=O)N([C@H](C)CO)C[C@H](C)[C@@H](CN(C)Cc2ccc(Cl)c(Cl)c2)OCCCC[C@H](C)O3)cc1 | 26[16.7 µM] | x | 4 | x | x | x
O=C(Nc1cc(Cl)cc(Cl)c1)C(c1ccccc1)N1CCCCC1 (stereo not given) | 75* | 11 | x | -4 | -11 | 10
CCN(CC)C(=O)c1sc2nc(N3CCOCC3)c3c(c2c1N)CCCC3 | -61 | 20 | x | -1 | -20 | -5
COc1ccc(-c2coc3c(C(=O)NCc4cccc(Cl)c4)cccc23)c(C)c1 | u | x | 2 | -8 | x | x
COc1ccc(-c2cn3c(C)c(C(=O)Nc4cccc(NC(C)=O)c4)sc3n2)cc1 | 71* | 57 | 4 | 1 | -57 | 13
O=C(C[C@H]1C[C@@H]2c3cc(NC(=O)c4ccc5c(c4)OCO5)ccc3O[C@@H]2[C@@H](CO)O1)NCC1CC1 | -4[16.7 µM] | x | 0 | x | x | x
O=[N+]([O-])c1ccc(C2CCCC/C2=N\OCc2cccc(F)c2)c([N+](=O)[O-])c1 (stereo not given) | 85* | 28 | -1 | -8 | -28 | -1
